Laboratory results reported in ChEMBL document CHEMBL1128429, “Synthesis and structure-activity relationships of 6-heterocyclic-substituted purines as inactivation modifiers of cardiac sodium channels” (J Med Chem, 1995).

Columns and labels:
[1] = test system: Sodium channel protein type 5 subunit alpha (Cavia porcellus); test: Inactivation process of guinea pig cardiac Na channels expressed in xenopus oocytes was determined by measuring increase in current integral in presence of compound versus control at 10 uM; conditions: oocyte
[2] = Inactivation processes of human heart Na channel expressed in Xenopus oocytes as increase in current at 10 uM; format: functional, Oocyte
Outline: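 Oocytes injected with cRNA transcribed from human cardiac Na channel (HH1) cDNA. Two-microelectrode voltage clamp at 21–23 °C, perfusion buffer with Na raised to 140 mM. Current integrated at −20 mV after the capacity transient settled. Single 10 μM exposure per oocyte; percent change in integral versus control, ± SEM.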

[3] = Effective concentration against Xenopus oocytes expressing guinea pig heart Na channel; format: functional, cell-based, Cavia porcellus; conditions: oocyte
Outline: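 Guinea pig heart RNA in Xenopus oocytes, voltage clamp at 21–23 °C, integral taken at −10 mV. Three or more concentrations, n ≥ 3 each, one per oocyte. Pooled percent-change data plotted semilogarithmically; EC50 (nM giving 50% integral increase) obtained by linear regression over the range lacking significant current block.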

[4] = species on record: Oryctolagus cuniculus; test: Concentration which increased contractility by 20% in rabbit; format: functional
Outline: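 Langendorff-perfused rabbit heart, 45 min equilibration, then five cumulative concentrations with 15 min exposure each. Contractility read as dP/dt; the nanomolar concentration raising it by 20% was derived from the concentration–response curve. Repeated-measures ANOVA, mean change from control ± SEM.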

[5] = species on record: Oryctolagus cuniculus; test: Antiarrhythmic activity was determined by measuring the concentration that produced a 20 ms increase in ERP; format: functional, Heart
Outline: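 Langendorff-perfused rabbit heart, equilibrated 45 min before control. ERP measured after 15 min exposure to each of five cumulative concentrations: single premature stimulus scanning diastole at twice threshold. Concentration giving a 20 ms ERP increase taken from the concentration–response curve; repeated-measures ANOVA, mean change ± SEM.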

[6] = Effective concentration against Xenopus oocytes expressing human heart Na channel; format: functional, cell-based; conditions: oocyte
Outline: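 HH1 human cardiac Na channel cRNA in oocytes; perfusate Na 140 mM, 21–23 °C, integral taken at −20 mV. At least three concentrations, n ≥ 3 each, single concentration per oocyte. Pooled data gave the EC50 (nM producing 50% integral increase) by linear regression over the lower, non-blocking range.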

Row | Compound | Change [1] | Change [2] | other results
1 | O=C(C(c1ccccc1)c1ccccc1)N1CCN(CC(O)Cn2cnc3c(-n4cccc4)ncnc32)CC1 (stereo not drawn) | 6% |  | 
2 | O[C@@H](CN1CCN(C(c2ccccc2)c2ccccc2)CC1)Cn1cnc2c(-c3ncon3)ncnc21 |  | 138% | 
3 | OC(CN1CCC(C(O)(c2ccccc2)c2ccccc2)CC1)Cn1cnc2c(-n3cccc3)ncnc21 (stereo not drawn) | -10% |  | 
4 | Nc1nc(-c2ccncc2)nc2c1ncn2CC(O)CN1CCN(C(c2ccccc2)c2ccccc2)CC1 (stereo not drawn) | -2% |  | 
5 | Nc1ncnc2c1ncn2C[C@@H](O)CN1CCN(C(c2ccccc2)c2ccccc2)CC1 | 139% |  | EC50 [3]: 1040 nM; dP/dt [4]: 89 nM; EC20 [5]: 109 nM
6 | OC(CN1CCN(C(c2ccccc2)c2ccccc2)CC1)Cn1cnc2c(-c3ccccc3)ncnc21 (stereo not drawn) | 151% |  | EC50 [3]: 1260 nM
7 | OC(CN1CCN(C(c2ccccc2)c2ccccc2)CC1)Cn1cnc2ccccc21 (stereo not drawn) | 42% |  | 
8 | OC(CN1CCN(C(c2ccccc2)c2ccccc2)CC1)Cn1cnc2c(N3CCCCC3)ncnc21 (stereo not drawn) | 26% |  | 
9 | OC(CN1CCN(C(c2ccccc2)c2ccccc2)CC1)Cn1cnc2c(Cl)ncnc21 (stereo not drawn) |  | 176% | EC50 [6]: 1950 nM
10 | O[C@@H](CN1CCN(C(c2ccccc2)c2ccccc2)CC1)Cn1cnc(-n2cccn2)c2ncnc1-2 |  | 369% | EC50 [6]: 900 nM; dP/dt [4]: 148 nM; EC20 [5]: 74 nM
11 | OC(CN1CCN(C(c2ccccc2)c2ccccc2)CC1)Cn1cnc2c(C#Cc3ccccc3)ncnc21 (stereo not drawn) | 9% |  | 
12 | OC(CN1CCCN(C(c2ccccc2)c2ccccc2)CC1)Cn1cnc2c(-n3cccc3)ncnc21 (stereo not drawn) | 38% |  | 
13 | OC(CN1CCN(C(c2ccc(F)cc2)c2ccc(F)cc2)CC1)Cn1cnc2c(-n3cccc3)ncnc21 (stereo not drawn) | 521% |  | 
14 | OC(CN1CCN(CC(c2ccccc2)c2ccccc2)CC1)Cn1cnc2c(-n3cccc3)ncnc21 (stereo not drawn) | -47% |  | 
15 | OC(CN1CCN(C(c2ccccc2)c2ccccc2)CC1)Cn1cnc2c(-n3cccc3)ncnc21 (stereo not drawn) | 542% |  | EC50 [3]: 580 nM
16 | NC(CN1CCN(C(c2ccccc2)c2ccccc2)CC1)Cn1cnc2c(-n3cccc3)ncnc21 (stereo not drawn) | 451% |  | 
17 | OC(CN1CCC(=C(c2ccccc2)c2ccccc2)CC1)Cn1cnc2c(-n3cccc3)ncnc21 (stereo not drawn) | 94% |  | 
18 | C[C@](O)(CN1CCN(C(c2ccccc2)c2ccccc2)CC1)Cn1cnc2c(-n3cccc3)ncnc21 | 34% |  | 
19 | OC(CN1CCN(C2c3ccccc3-c3ccccc32)CC1)Cn1cnc2c(-n3cccc3)ncnc21 (stereo not drawn) | -19% |  | 
20 | OC(COc1cccc2[nH]ccc12)CN1CCN(C(c2ccccc2)c2ccccc2)CC1 (stereo not drawn) | -29% |  | 
21 | O[C@@H](CN1CCN(C(c2ccccc2)c2ccccc2)CC1)Cn1cnc(-c2ncon2)c2ncnc1-2 |  | -6% | 
22 | Cc1ncnc2c1ncn2C[C@@H](O)CN1CCN(C(c2ccccc2)c2ccccc2)CC1 |  | 105% | EC50 [6]: 3990 nM
23 | Cc1nccn1-c1ncnc2c1ncn2CC(O)CN1CCN(C(c2ccccc2)c2ccccc2)CC1 (stereo not drawn) |  | 158% | EC50 [6]: 1260 nM; dP/dt [4]: 60 nM; EC20 [5]: 90 nM
24 | c1ccc2c(c1)CCc1ccccc1C2N1CCN(CCCn2cnc3c(-n4cccc4)ncnc32)CC1 | 120% |  | 
25 | O[C@@H](CN1CCN(C(c2ccccc2)c2ccccc2)CC1)Cn1cnc2c(-c3cccs3)ncnc21 |  | 116% | EC50 [6]: 1030 nM
26 | CC(c1ccccc1)N1CCN(CC(O)Cn2cnc3c(-n4cccc4)ncnc32)CC1 (stereo not drawn) | -32% |  | 
27 | O[C@@H](CN1CCN(C(c2ccccc2)c2ccccc2)CC1)Cn1cnc(-c2cccs2)c2ncnc1-2 |  | 437% | EC50 [6]: 433 nM
28 | OC(CN1CCN(Cc2ccccc2)CC1)Cn1cnc2c(-n3cccc3)ncnc21 (stereo not drawn) | 182% |  | 

Row | Compound | Change [1] | Change [2] | other results
29 | Nc1ncnc2c1ncn2CCCN1CCN(C(c2ccccc2)c2ccccc2)CC1 | -66% |  | 
30 | O=Cc1cccn1-c1ncnc2c1ncn2C[C@@H](O)CN1CCN(C(c2ccccc2)c2ccccc2)CC1 |  | 904% | EC50 [6]: 78 nM; dP/dt [4]: 17 nM; EC20 [5]: 17 nM
31 | Cc1nccn1-c1ncnc2c1ncn2C[C@@H](O)CN1CCN(C(c2ccccc2)c2ccccc2)CC1 |  | 1449% | EC50 [6]: 2700 nM
32 | O=Cc1ccn(-c2ncnc3c2ncn3C[C@@H](O)CN2CCN(C(c3ccccc3)c3ccccc3)CC2)c1 |  | 63% | EC50 [6]: 7260 nM
33 | OC(CN1CCN(C(c2ccccc2)c2ccccc2)CC1)Cn1ccc2cccnc21 (stereo not drawn) | -71% |  | 
34 | Cc1ccn(-c2ncnc3c2ncn3CC(O)CN2CCN(C(c3ccccc3)c3ccccc3)CC2)n1 (stereo not drawn) |  | 40% | 
35 | OC(CN1CCN(C(c2ccccc2)c2ccncc2)CC1)Cn1cnc2c(-n3cccc3)ncnc21 (stereo not drawn) | 326% |  | 
36 | OC(CN1CCN(C(c2ccccc2)c2ccccc2)CC1)Cn1ccc2ccccc21 (stereo not drawn) | 36% |  | 
37 | Cc1cc2c(n1-c1ncnc3c1ncn3CC(O)CN1CCN(C(c3ccccc3)c3ccccc3)CC1)CCCC2 (stereo not drawn) | 8% |  | 
38 | N#Cc1cccn1-c1ncnc2c1ncn2C[C@@H](O)CN1CCN(C(c2ccccc2)c2ccccc2)CC1 |  | 456% | EC50 [6]: 447 nM; dP/dt [4]: 22 nM; EC20 [5]: 57 nM
39 | O/N=C(/CN1CCN(C(c2ccccc2)c2ccccc2)CC1)Cn1cnc2c(-n3cccc3)ncnc21 | -6% |  | 
40 | O[C@@H](CN1CCN(C(c2ccccc2)c2ccccc2)CC1)Cn1cnc2c(-n3cccc3)nc(C(F)(F)F)nc21 | -13% |  | 
41 | O[C@@H](CN1CCN(C(c2ccccc2)c2ccccc2)CC1)Cn1cnc2c(-n3ccnc3)ncnc21 |  | 459% | EC50 [6]: 1250 nM; EC20 [5]: 30 nM
42 | OC(CN1CCN(C(c2ccccc2)c2ccccc2)CC1)Cn1cnc2c(Cc3ccccc3)ncnc21 (stereo not drawn) | -100% |  | 
43 | O=C(CN1CCN(C(c2ccccc2)c2ccccc2)CC1)Cn1cnc2c(-n3cccc3)ncnc21 | 9% |  | 
44 | O[C@@H](CN1CCN(C(c2ccccc2)c2ccccc2)CC1)Cn1cnc2c(-n3cccc3)ncnc21 | 390% |  | EC50 [3]: 245 nM
45 | Cc1ccccc1C(c1ccccc1)N1CCN(CC(O)Cn2cnc3c(-n4cccc4)ncnc32)CC1 (stereo not drawn) | 209% |  | 
46 | OC(CN1CCC(C(c2ccccc2)c2ccccc2)CC1)Cn1cnc2c(-n3cccc3)ncnc21 (stereo not drawn) | 108% |  | 
47 | Nc1ncnc2c1ncn2C[C@H](O)CN1CCN(C(c2ccccc2)c2ccccc2)CC1 | -43% |  | dP/dt [4]: 1140 nM; EC20 [5]: 5240 nM
48 | Cc1ccc(C)n1-c1ncnc2c1ncn2CC(O)CN1CCN(C(c2ccccc2)c2ccccc2)CC1 (stereo not drawn) | -47% |  | 
49 | CN1CCN(CC(O)Cn2cnc3c(-n4cccc4)ncnc32)CC1 (stereo not drawn) | -35% |  | 
50 | O[C@@H](CN1CCN(C(c2ccccc2)c2ccccc2)CC1)Cn1cnc2c(-n3cncn3)ncnc21 |  | 393% | EC50 [6]: 920 nM; dP/dt [4]: 43 nM; EC20 [5]: 35 nM
51 | O[C@@H](CN1CCN(C(c2ccccc2)c2ccccc2)CC1)Cn1cnc2c(-c3ccncc3)ncnc21 |  | 99% | EC50 [6]: 2800 nM
52 | OC(CN1CCN(C(c2ccccc2)c2ccccc2)CC1)Cn1cnc2cccnc21 (stereo not drawn) | 154% |  | 
53 | O[C@@H](CN1CCN(C(c2ccccc2)c2ccccc2)CC1)Cn1cnc(-c2ccncc2)c2ncnc1-2 |  | 265% | EC50 [6]: 2100 nM
54 | CC1CN(CC(O)Cn2cnc3c(-n4cccc4)ncnc32)CCN1C(c1ccccc1)c1ccccc1 (stereo not drawn) | 839% |  | 
55 | OC(CN1CCN(C(c2ccccc2)c2ccccc2)CC1)Cn1cnc2c(NCc3ccccc3)ncnc21 (stereo not drawn) | -77% |  | 
